Test results as given in ChEMBL document CHEMBL1153046, “Synthesis and antitumor activity of substituted triazolo[4,3-a]pyrimidin-6-sulfonamide with an incorporated thiazolidinone moiety” (2009).

Tests used:
Assay type in all cases: functional
TK-10 = assay: Growth inhibition of human TK10 cells after 48 hrs by sulforhodamine B assay; settings: TK-10, 48 h
Outline: (§1)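 NCI 60-cell-line panel (nine cancer types), with cells grown in RPMI1640 plus 5% fetal calf serum and 2 mM L-glutamine. Cells are seeded at a density that depends on the line and preincubated 24 h. Compounds are then applied at a minimum of five 10-fold dilutions over a 5-log range with 48 h continuous exposure. Viability is read by SRB protein assay, and GI50 is derived from dose-response curves in units of 10^-5 M.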

SW-620 = assay: Growth inhibition of human SW620 cells after 48 hrs by sulforhodamine B assay; settings: SW-620, 48 h; outline: as §1
BT-549 = assay: Growth inhibition of human BT549 cells after 48 hrs by sulforhodamine B assay; settings: BT-549, 48 h
Outline: (§2)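 NCI 60-cell-line panel. Cells are grown in RPMI1640 with 5% fetal calf serum and 2 mM L-glutamine, seeded at a density set by growth characteristics, and preincubated 24 h. Compound is tested at a minimum of five concentrations at 10-fold dilution, with 48 h continuous exposure. Viability is read by sulforhodamine B protein assay. GI50, TGI and LC50 come from dose-response curves.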

SF-539 = assay: Growth inhibition of human SF539 cells after 48 hrs by sulforhodamine B assay; settings: SF-539, 48 h; outline: as §2
HCT-15 = assay: Growth inhibition of human HCT15 cells after 48 hrs by sulforhodamine B assay; settings: HCT-15, 48 h; outline: as §2
CCRF-CEM = assay: Growth inhibition of human CCRF-CEM cells after 48 hrs by sulforhodamine B assay; outline: as §2
A498 = assay: Growth inhibition of human A498 cells after 48 hrs by sulforhodamine B assay; settings: A498, 48 h; outline: as §2
HOP-62 = assay: Growth inhibition of human HOP62 cells after 48 hrs by sulforhodamine B assay; settings: HOP-62, 48 h; outline: as §2
HCC 2998 = assay: Growth inhibition of human HCC2998 cells after 48 hrs by sulforhodamine B assay; settings: HCC 2998, 48 h; outline: as §2
OVCAR-3 = assay: Growth inhibition of human OVCAR-3 cells after 48 hrs by sulforhodamine B assay; settings: OVCAR-3, 48 h; outline: as §2
[1] = Growth inhibition of human […] cells after 48 hrs by sulforhodamine B assay; outline: as §2
MOLT-4 = assay: Growth inhibition of human MOLT4 cells after 48 hrs by sulforhodamine B assay; settings: MOLT-4, 48 h; outline: as §2
UACC-257 = assay: Growth inhibition of human UACC257 cells after 48 hrs by sulforhodamine B assay; settings: UACC-257, 48 h; outline: as §1
K562 = assay: Growth inhibition of human K562 cells after 48 hrs by sulforhodamine B assay; settings: K562, 48 h; outline: as §2
NCI-H522 = assay: Growth inhibition of human NCI-H522 cells after 48 hrs by sulforhodamine B assay; settings: NCI-H522, 48 h; outline: as §2
SNB-75 = assay: Growth inhibition of human SNB75 cells after 48 hrs by sulforhodamine B assay; settings: SNB-75, 48 h; outline: as §1
COLO 205 = assay: Growth inhibition of human COLO205 cells after 48 hrs by sulforhodamine B assay; settings: COLO 205, 48 h; outline: as §2
HT-29 = assay: Growth inhibition of human HT-29 cells after 48 hrs by sulforhodamine B assay; settings: HT-29, 48 h; outline: as §2
[2] = Growth inhibition of human Hs 578T cells after 48 hrs by sulforhodamine B assay; outline: as §2
SF-295 = assay: Growth inhibition of human SF295 cells after 48 hrs by sulforhodamine B assay; settings: SF-295, 48 h; outline: as §2
OVCAR-8 = assay: Growth inhibition of human OVCAR8 cells after 48 hrs by sulforhodamine B assay; settings: OVCAR-8, 48 h; outline: as §2
MCF7 [3] = assay: Growth inhibition of human MCF7 cells after 48 hrs by sulforhodamine B assay; settings: MCF7, 48 h; outline: as §2
NCI-H460 = assay: Growth inhibition of human NCI-H460 cells after 48 hrs by sulforhodamine B assay; settings: NCI-H460, 48 h; outline: as §2
MCF7 [4] = assay: Antiproliferative activity against human MCF7 cells assessed as cell growth at 100 uM after 48 hrs by alamar blue assay; settings: MCF7, 48 h, read-out: Activity
Outline: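 NCI three-cell-line primary screen. Cells are seeded and preincubated in microtiter plates. Compound is added at a single 10^-4 M concentration and cultures are incubated 48 h. The end-point is read with alamar blue. Results are given as percent growth relative to untreated control cells.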

OVCAR-5 = assay: Growth inhibition of human OVCAR5 cells after 48 hrs by sulforhodamine B assay; settings: OVCAR-5, 48 h; outline: as §2
SR = assay: Growth inhibition of human SR cells after 48 hrs by sulforhodamine B assay; outline: as §1
NCI/ADR-RES = assay: Growth inhibition of human NCI/ADR-RES cells after 48 hrs by sulforhodamine B assay; outline: as §2
M14 = assay: Growth inhibition of human M14 cells after 48 hrs by sulforhodamine B assay; settings: M14, 48 h; outline: as §2
T47D = assay: Growth inhibition of human T47D cells after 48 hrs by sulforhodamine B assay; outline: as §1
[5] = read-out: LC50 (the source's name)

COc1ccc(/C=N/c2nc3[nH]nc(C)n3c(=O)c2S(=O)(=O)NN2C(=O)C(CN3CCOCC3)SC2c2cccs2)cc1 (stereo not given)
GI50 (TK-10): 20.8 µM | LC50 (TK-10): > 100 µM | TGI (TK-10): 92 µM | GI50 (SW-620): 6.11 µM | GI50 (BT-549): 18 µM | TGI (BT-549): > 100 µM | GI50 (SF-539): 7.24 µM | LC50 (SF-539): > 100 µM | TGI (SF-539): 30.4 µM | GI50 (HCT-15): 4.52 µM | TGI (HCT-15): 71.7 µM | GI50 (CCRF-CEM): 6.27 µM | TGI (CCRF-CEM): > 100 µM | GI50 (A498): 2.67 µM | LC50 (concentration giving 50% net cell kill) (A498): > 100 µM | TGI (A498): 15.5 µM | GI50 (HOP-62): 13.9 µM | LC50 (HOP-62): > 100 µM | TGI (HOP-62): > 100 µM | GI50 (HCC 2998): 3.96 µM | LC50 (HCC 2998): 64.8 µM | TGI (HCC 2998): 31.3 µM | GI50 (OVCAR-3): 3.6 µM | LC50 (concentration killing 50% of cells) (OVCAR-3): > 100 µM | TGI (OVCAR-3): > 100 µM | GI50 [1]: 3.86 µM | TGI [1]: 26.2 µM | CC50 [1, 5]: > 100 µM | GI50 (MOLT-4): 4.08 µM | TGI (MOLT-4): 40.6 µM | CC50 (MOLT-4; [5]): > 100 µM | GI50 (UACC-257): 6.77 µM | LC50 (UACC-257): > 100 µM | TGI (UACC-257): > 100 µM | GI50 (K562): 2.34 µM | LC50 (K562): > 100 µM | TGI (K562): 11.3 µM | GI50 (NCI-H522): 4.35 µM | TGI (NCI-H522): 27.3 µM | GI50 (SNB-75): 35.5 µM | TGI (SNB-75): > 100 µM | GI50 (COLO 205): 14.9 µM | TGI (COLO 205): 12.8 µM | GI50 (HT-29): 19.4 µM | GI50 [2]: 13.3 µM | LC50 (concentration killing 50% of cells) [2]: > 100 µM | TGI [2]: 82.1 µM | GI50 (SF-295): 4.69 µM | LC50 (concentration killing 50% of cells) (SF-295): > 100 µM | TGI (SF-295): > 100 µM | GI50 (OVCAR-8): 60.6 µM | TGI (OVCAR-8): > 100 µM | GI50 (MCF7 [3]): 3.18 µM | TGI (MCF7 [3]): > 100 µM | GI50 (NCI-H460): 5.32 µM | TGI (NCI-H460): > 100 µM | growth at 100 µM (MCF7 [4]): 24% | GI50 (OVCAR-5): 43.4 µM | LC50 (concentration causing 50% net cell kill) (OVCAR-5): > 100 µM | TGI (OVCAR-5): > 100 µM | GI50 (SR): 1.1 µM | LC50 (concentration killing 50% of cells) (SR): 9.2 µM | TGI (SR): 3.2 µM | GI50 (NCI/ADR-RES): 9.98 µM | TGI (NCI/ADR-RES): 64.8 µM | GI50 (M14): 6.79 µM | LC50 (concentration killing 50% of cells) (M14): > 100 µM | TGI (M14): 38.7 µM | GI50 (T47D): 48 µM | TGI (T47D): > 100 µM
